Measurements reported in ChEMBL document CHEMBL3822443, “Looking for new antiplasmodial quinazolines: DMAP-catalyzed synthesis of 4-benzyloxy- and 4-aryloxy-2-trichloromethylquinazolines and their in vitro evaluation toward Plasmodium falciparum” (Eur J Med Chem, 2016).

How the values were obtained:
[1] = Selectivity index, ratio of CC50 for human HepG2 cells to IC50 for chloroquine/purimethamine/proguanil-resistant Plasmodium falciparum K1; type: functional
Procedure, shortened: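 SI = CC50/IC50 (K1). […] MTT at 0.5 mg/mL was added for 2 h, and absorbance read at 570 nm against 630 nm reference. Viability was taken as % of control, and CC50 is the mean of three independent experiments.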

[2] = Solubility of compound in RPMI1640 culture medium containing 25mM HEPES, 25 mM NaHCO3 and 10% A+ human serum; type: physicochemical
[3] = Cytotoxicity against human HepG2 cells measured after 72 hrs by MTT assay; type: cell-based
Procedure, shortened: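 Cells seeded at 5.10³ per well in complete medium at 37 °C, humidified 6% CO₂, and left 24 h. Compound was added in DMSO (final under 0.5% v/v) over a range of concentrations for 72 h at 37 °C, in triplicate. Wells were checked under the microscope for precipitate. MTT (0.5 mg/mL in FCS-free medium) was added for 2 h, then A570 read with a 630 nm reference. Viability was taken as % of control, CC50 from dose–response, mean of three independent experiments.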

Plasmodium falciparum = experiment: Antiplasmodial activity against chloroquine/purimethamine/proguanil-resistant Plasmodium falciparum K1 infected in human A+ erythrocytes assessed as reduction in parasitaemia measured after 72 hrs by SYBR Green I fluorescence-based assay; type: functional, organism-based; conditions: K1, 72 h

## COc1cccc(Oc2nc(C(Cl)(Cl)Cl)nc3ccccc23)c1
[1]
  Ratio CC50/IC50: 0.3
[2]
  solubility: soluble
[3]
  CC50 at 72 h: 0.5 µM

## Clc1ccc(Oc2nc(C(Cl)(Cl)Cl)nc3ccccc23)c(Cl)c1
Plasmodium falciparum
  IC50: 1.2 µM
[1]
  Ratio CC50/IC50: 18.4
[2]
  solubility: soluble
[3]
  CC50 at 72 h: 22.1 µM

## CC(=O)c1ccccc1Oc1nc(C(Cl)(Cl)Cl)nc2ccccc12
Plasmodium falciparum
  IC50: 1.5 µM
[1]
  Ratio CC50/IC50: 26.7
[2]
  solubility: soluble
[3]
  CC50 at 72 h: 40 µM

## Cc1cc(Oc2nc(C(Cl)(Cl)Cl)nc3ccccc23)ccc1Cl
Plasmodium falciparum
  IC50: 0.9 µM
[1]
  Ratio CC50/IC50: 5.9
[2]
  solubility: soluble
[3]
  CC50 at 72 h: 5.3 µM

## COc1ccc(COc2nc(C(Cl)(Cl)Cl)nc3ccccc23)cc1OC
Plasmodium falciparum
  IC50: 3.9 µM
[1]
  Ratio CC50/IC50: 30.6
[2]
  solubility: soluble
[3]
  CC50 at 72 h: 118 µM

## ClC(Cl)(Cl)c1nc(Oc2c(Br)cc(Br)c3cccnc23)c2ccccc2n1
Plasmodium falciparum
  IC50: > 10 µM
[1]
  Ratio CC50/IC50: <0.5
[2]
  solubility: soluble
[3]
  CC50 at 72 h: 4.9 µM

## Cc1ccc(COc2nc(C(Cl)(Cl)Cl)nc3ccccc23)cc1
Plasmodium falciparum
  IC50: 4 µM
[1]
  Ratio CC50/IC50: 12.7
[2]
  solubility: soluble
[3]
  CC50 at 72 h: 50.9 µM

## ClC(Cl)(Cl)c1nc(Oc2cccc(Br)c2)c2ccccc2n1
Plasmodium falciparum
  IC50: 2.3 µM
[1]
  Ratio CC50/IC50: 16
[2]
  solubility: soluble
[3]
  CC50 at 72 h: 36.7 µM

## ClC(Cl)(Cl)c1nc(OCc2cccc(OCc3ccccc3)c2)c2ccccc2n1
Plasmodium falciparum
  IC50: 3.8 µM
[1]
  Ratio CC50/IC50: 16.4
[2]
  solubility: soluble
[3]
  CC50 at 72 h: 62.5 µM

## ClC(Cl)(Cl)c1nc(Oc2ccccc2Br)c2ccccc2n1
Plasmodium falciparum
  IC50: 1.9 µM
[1]
  Ratio CC50/IC50: 13.8
[2]
  solubility: soluble
[3]
  CC50 at 72 h: 26.2 µM

## Clc1ccc(COc2nc(C(Cl)(Cl)Cl)nc3ccccc23)cc1
Plasmodium falciparum
  IC50: 2.5 µM
[1]
  Ratio CC50/IC50: 13.4
[2]
  solubility: soluble
[3]
  CC50 at 72 h: 33.4 µM

## Cc1occc(=O)c1Oc1nc(C(Cl)(Cl)Cl)nc2ccccc12
Plasmodium falciparum
  IC50: > 10 µM
[1]
  Ratio CC50/IC50: <6.3
[2]
  solubility: soluble
[3]
  CC50 at 72 h: 62.7 µM

## CC(=O)c1ccccc1Oc1nc(C)nc2ccccc12
Plasmodium falciparum
  IC50: > 15 µM
[2]
  solubility: soluble

## N#Cc1ccc(Oc2nc(C(Cl)(Cl)Cl)nc3ccccc23)cc1
Plasmodium falciparum
  IC50: 1.6 µM
[1]
  Ratio CC50/IC50: >5
[2]
  solubility: Insoluble
[3]
  CC50 at 72 h: > 8 µM

## FC(F)(F)c1ccc(COc2nc(C(Cl)(Cl)Cl)nc3ccccc23)cc1
Plasmodium falciparum
  IC50: 2.8 µM
[1]
  Ratio CC50/IC50: 9.9
[2]
  solubility: soluble
[3]
  CC50 at 72 h: 27.8 µM

## O=[N+]([O-])c1ccc(COc2nc(C(Cl)(Cl)Cl)nc3ccccc23)cc1
Plasmodium falciparum
  IC50: 1.8 µM
[1]
  Ratio CC50/IC50: 19.4
[2]
  solubility: soluble
[3]
  CC50 at 72 h: 34.9 µM

## COc1ccc(COc2nc(C(Cl)(Cl)Cl)nc3ccccc23)cc1
Plasmodium falciparum
  IC50: > 10 µM
[1]
  Ratio CC50/IC50: <9
[2]
  solubility: soluble
[3]
  CC50 at 72 h: 90.3 µM

## O=c1cc(Oc2nc(C(Cl)(Cl)Cl)nc3ccccc23)c2ccccc2o1
Plasmodium falciparum
  IC50: > 10 µM
[1]
  Ratio CC50/IC50: <5.9
[2]
  solubility: soluble
[3]
  CC50 at 72 h: 59 µM

## ClC(Cl)(Cl)c1nc(Oc2ccc3ccccc3n2)c2ccccc2n1
Plasmodium falciparum
  IC50: > 10 µM
[1]
  Ratio CC50/IC50: <3
[2]
  solubility: soluble
[3]
  CC50 at 72 h: 30.3 µM

## CC(C)c1ccc(COc2nc(C(Cl)(Cl)Cl)nc3ccccc23)cc1
Plasmodium falciparum
  IC50: > 10 µM
[1]
  Ratio CC50/IC50: <3.3
[2]
  solubility: soluble
[3]
  CC50 at 72 h: 33.3 µM

## O=Cc1ccccc1Oc1nc(C(Cl)(Cl)Cl)nc2ccccc12
Plasmodium falciparum
  IC50: 10 µM
[1]
  Ratio CC50/IC50: 7.5
[2]
  solubility: soluble
[3]
  CC50 at 72 h: 75 µM

## CC(=O)c1cccc(Oc2nc(C(Cl)(Cl)Cl)nc3ccccc23)c1
Plasmodium falciparum
  IC50: 1.7 µM
[1]
  Ratio CC50/IC50: 0.6
[2]
  solubility: soluble
[3]
  CC50 at 72 h: 1 µM

## O=[N+]([O-])c1cccc(COc2nc(C(Cl)(Cl)Cl)nc3ccccc23)c1
Plasmodium falciparum
  IC50: 2.2 µM
[1]
  Ratio CC50/IC50: 13.6
[2]
  solubility: soluble
[3]
  CC50 at 72 h: 29.9 µM

## C#CC(Oc1nc(C(Cl)(Cl)Cl)nc2ccccc12)c1ccccc1 (configuration not stated)
Plasmodium falciparum
  IC50: 2.4 µM
[1]
  Ratio CC50/IC50: 10.2
[2]
  solubility: soluble
[3]
  CC50 at 72 h: 24.6 µM

## Fc1c(F)c(F)c(Oc2nc(C(Cl)(Cl)Cl)nc3ccccc23)c(F)c1F
Plasmodium falciparum
  IC50: 4.4 µM
[1]
  Ratio CC50/IC50: 9.9
[2]
  solubility: soluble
[3]
  CC50 at 72 h: 43.7 µM

## ClC(Cl)(Cl)c1nc(OCc2ccccc2)c2ccccc2n1
Plasmodium falciparum
  IC50: 2 µM
[1]
  Ratio CC50/IC50: 21.9
[2]
  solubility: soluble
[3]
  CC50 at 72 h: 43.8 µM

## O=[N+]([O-])c1ccccc1COc1nc(C(Cl)(Cl)Cl)nc2ccccc12
Plasmodium falciparum
  IC50: 2.3 µM
[1]
  Ratio CC50/IC50: >4.3
[2]
  solubility: Insoluble
[3]
  CC50 at 72 h: > 10 µM

## CC(=O)c1ccc(Oc2nc(C(Cl)(Cl)Cl)nc3ccccc23)cc1
Plasmodium falciparum
  IC50: 2.3 µM
[1]
  Ratio CC50/IC50: 21.5
[2]
  solubility: soluble
[3]
  CC50 at 72 h: 49.5 µM

## O=[N+]([O-])c1ccc(/C=C/COc2nc(C(Cl)(Cl)Cl)nc3ccccc23)cc1
Plasmodium falciparum
  IC50: 2.6 µM
[1]
  Ratio CC50/IC50: 12
[2]
  solubility: soluble
[3]
  CC50 at 72 h: 31.2 µM

## O=[N+]([O-])c1cc2c(cc1COc1nc(C(Cl)(Cl)Cl)nc3ccccc13)OCO2
Plasmodium falciparum
  IC50: 3.1 µM
[1]
  Ratio CC50/IC50: 9.3
[2]
  solubility: soluble
[3]
  CC50 at 72 h: 28.7 µM

## ClC(Cl)(Cl)c1nc(Oc2ccc(Br)cc2)c2ccccc2n1
Plasmodium falciparum
  IC50: 1.8 µM
[1]
  Ratio CC50/IC50: 25
[2]
  solubility: soluble
[3]
  CC50 at 72 h: 45 µM

## CC(Oc1nc(C(Cl)(Cl)Cl)nc2ccccc12)c1ccc(Cl)cc1 (configuration not stated)
Plasmodium falciparum
  IC50: 3.5 µM
[1]
  Ratio CC50/IC50: 7.2
[2]
  solubility: soluble
[3]
  CC50 at 72 h: 25.1 µM

## N#CC(Oc1nc(C(Cl)(Cl)Cl)nc2ccccc12)c1ccccc1 (configuration not stated)
Plasmodium falciparum
  IC50: 1.5 µM
[1]
  Ratio CC50/IC50: 17.1
[2]
  solubility: soluble
[3]
  CC50 at 72 h: 25.7 µM

## CC(Oc1nc(C(Cl)(Cl)Cl)nc2ccccc12)c1ccccc1 (configuration not stated)
Plasmodium falciparum
  IC50: 3.3 µM
[1]
  Ratio CC50/IC50: 12.1
[2]
  solubility: soluble
[3]
  CC50 at 72 h: 39.9 µM

## CC(Oc1nc(C(Cl)(Cl)Cl)nc2ccccc12)c1ccc(Cl)cc1Cl (configuration not stated)
Plasmodium falciparum
  IC50: 4.2 µM
[1]
  Ratio CC50/IC50: 7.2
[2]
  solubility: soluble
[3]
  CC50 at 72 h: 30.2 µM

## COc1cc(C=O)cc([N+](=O)[O-])c1Oc1nc(C(Cl)(Cl)Cl)nc2ccccc12
Plasmodium falciparum
  IC50: > 10 µM
[1]
  Ratio CC50/IC50: <5.7
[2]
  solubility: soluble
[3]
  CC50 at 72 h: 57 µM

## C[C@H]1c2cccc(O)c2C(=O)C2=C(O)[C@]3(O)C(=O)C(C(N)=O)=C(O)[C@@H](N(C)C)[C@@H]3[C@@H](O)[C@@H]21.O [DOXYCYCLINE]
[1]
  Ratio CC50/IC50: 3.3
